A selection: hits, their analogues and other compounds. The true share with any hit is near 1.1%.
PMI activator: phosphomannose isomerase (human) activation; P34949; activation factor at 20 µM; 190,000 compounds, 0.005% hits; purified human PMI, coupled resazurin fluorescence, 20 min; active compounds read high; 1 = vehicle control, 0 substrate-free wells; AID 1214;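 active = activation factor of 2 or more at 20 µM, relative to plate controls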
Target sequence (P34949 whole entry, looked up): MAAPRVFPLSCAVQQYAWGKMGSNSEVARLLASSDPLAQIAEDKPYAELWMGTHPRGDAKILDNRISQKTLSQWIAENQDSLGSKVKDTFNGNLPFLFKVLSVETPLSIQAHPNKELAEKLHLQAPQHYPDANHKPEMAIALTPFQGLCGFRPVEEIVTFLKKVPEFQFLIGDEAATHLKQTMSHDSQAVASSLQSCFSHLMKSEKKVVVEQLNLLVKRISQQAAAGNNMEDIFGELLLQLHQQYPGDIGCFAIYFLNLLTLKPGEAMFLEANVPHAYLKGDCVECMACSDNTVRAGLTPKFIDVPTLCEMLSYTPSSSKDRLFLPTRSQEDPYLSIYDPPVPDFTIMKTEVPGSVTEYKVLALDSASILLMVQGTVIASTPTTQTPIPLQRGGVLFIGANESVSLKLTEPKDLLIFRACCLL
G6PDH CS: counter-screen for G6PDH assay hits: L. mesenteroides G6PDH inhibition; Purified L. mesenteroides G6PDH, diaphorase/resazurin coupled fluorescence, 45 min; inhibition, % at 5 µM; 200,000 compounds, 0.12% hits; AID 1020; in the data active = inhibition above about 50%
Diaph act CS: diaphorase activation or chemical reduction counter-screen | Diaphorase/resazurin coupled assay, resorufin fluorescence, 16 min; active compounds read high; 1 = vehicle wells, 0 = NADH-free wells | activation factor at 20 µM | 190,000 compounds, 0.005% hits;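 active = diaphorase activity raised at least twofold by the compound at 20 µM; inactive = activation factor below 2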
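Material: Purified diaphorase enzyme from Clostridium kluyveri | Buffer or medium: 50 mM HEPES pH 7.4 with 4.542 mM MgCl2, 0.005% Tween 20 | Times: 16 min enzyme reaction, ambient temperature | Signal: Red resorufin fluorescence at 544/590 nm excitation/emission | Measure: Increased resorufin signal from activators or reducing compounds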
Diaphorase inh: counter-screen for diaphorase-based assays: diaphorase inhibitors and chemical oxidizers | diaphorase resazurin-to-resorufin fluorescence, NADH, 16 min; bacterial (C. kluyveri) enzyme, not human | inhibition, % at 20 µM | 190,000 compounds, 0.69% hits | AID 1217;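 active = primary screen inhibition at 20 µM above a set limit, cut at about 50% in these data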
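Test system: diaphorase enzyme from Clostridium kluyveri; amount: diaphorase at 0.14 U/mL in enzyme working solution; detection: fluorescence of resorufin formed from resazurin, Ex 544/Em 590 nm; times: reaction incubation of 16 min at room temperature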
PMI act satM6P: PMI (human) activation, high substrate; 190,000 compounds, 0.34% hits; activation factor at 20 µM; P34949; AID 1216; coupled PMI enzyme assay, resazurin fluorescence, 20 min; active compounds read high; 1 = untreated enzyme, 0 = substrate-free blank;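 active = activation factor of 2 or more at 20 µM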
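test system = human PMI in coupled enzyme assay | medium = HEPES-buffered pH 7.4 with magnesium and detergent | also added = 1.0 mM mannose-6-phosphate substrate with 0.22 mM NADP+ | compound = 20 µM single dose | times = 20 min incubation at room temperature | measured by = resorufin fluorescence (Ex 544/Em 590 nm) from resazurin via diaphorase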
Of the large screens only hits and unclear results are named; the others gave an inactive call.

O=C(NCc1ccccc1)c1cccc(NS(=O)(=O)c2cccc3cccnc23)c1	none
COc1ccc(/C=N/N2CCN(c3ccccc3OC)CC2)cc1OC	none
COc1ccc(C(=O)N/C(=C\c2ccco2)C(=O)NC2CCS(=O)(=O)C2)cc1 (stereo unspecified)	none
COc1c2ccccc2c(OC)c2ccccc12	none
Cc1ccc(O)c(NC(=S)NC(=O)c2ccccc2Cl)c1	none
CCn1c(C)nc2cc(C(=O)NNC(=S)NC(=O)c3ccc(OC)cc3)ccc21	Diaphorase inh 57
Cc1ccsc1C1C(C#N)=C(N)N(N(C)C)C2=C1C(=O)CC(C)(C)C2 (stereo unspecified)	none
Cc1cccc(C(=O)N=c2c(C#N)cc3c(=O)n4cccc(C)c4nc3n2Cc2ccco2)c1	Diaphorase inh 60
CCOC(=O)c1sc2nc(-c3ccco3)c3c(c2c1N)CC(C)(C)OC3	none
CCCCNC(=O)C1CCN(S(=O)(=O)N2CCOCC2)CC1	none
CCOc1cc(CNCCCN2CCOCC2)cc(Br)c1OCC(=O)Nc1cccc(C(F)(F)F)c1	none
CN1c2cccc3cccc(c23)N(C)C1(C)C	Diaphorase inh 52
COc1ccc(NC(=O)C(c2ccccn2)N(C(C)=O)c2ccc(C)cc2)cc1 (stereo unspecified)	none
O=C(NCc1ccco1)c1cccn2c(=O)c3cc4ccccc4cc3nc12	PMI activator 2, Diaphorase inh 66, PMI act satM6P 2.4
CCOC(=O)c1ccccc1NC(=O)c1ccc2nccnc2c1	Diaphorase inh 55
Cc1cccc(N/N=C/c2ccccc2O)c1	PMI act satM6P 2.8
Cc1ccccc1C(=O)NC1CCN(C(=O)Nc2ccccc2Cl)CC1	none
Oc1cccc(/C=N/N(Cc2ccccc2)c2ccccc2)c1	none
Cc1ccc(O)c(N=Cc2cc(Cc3ccccc3)cc([N+](=O)[O-])c2O)c1	Diaphorase inh 64
Cc1ccc(-c2c3c(nc4sc(C(N)=O)c(N)c24)CCCC3)o1	none
COc1cc(CN2CCN(S(=O)(=O)c3ccc(NC(C)=O)cc3)CC2)cc(OC)c1O	G6PDH CS 52
COc1ccc(OCCC(=O)OCC(=O)NCCc2ccccc2)cc1	none
COc1ccc(-c2csc(CCN3N=C(C)CC3=O)n2)cc1	PMI act satM6P 2.1
CCOC(=O)C1C(=O)C=C(Nc2ccccc2F)CC1c1ccccc1 (stereo unspecified)	none
COC(=O)N/N=C/c1sc(N2CCCCC2)nc1-c1cccs1	none
C=CCn1c(=NC(=O)c2ccccc2[N+](=O)[O-])sc2cc(S(C)(=O)=O)ccc21	none
Cc1ccc2nc(N3CCCCC3)c(C=O)c(=O)n2c1	none
Cc1nc(NC(=O)c2cccc(Cl)c2)sc1C(=O)N1CCCCC1	none (no result: PMI activator, Diaph act CS, Diaphorase inh, PMI act satM6P)
Nc1nc2c(s1)CCc1c-2cnn1-c1ccccc1	G6PDH CS 62, Diaphorase inh 66
Cc1occc1-c1nnc(SCC(=O)c2cc3ccccc3oc2=O)o1	Diaphorase inh 51
Oc1ccc(CN2CCc3ccccc3C2)c2cccnc12	none
COc1ccc(-n2c(=S)[nH]c3c(oc4ccccc43)c2=O)cc1	Diaphorase inh 68
COP(=O)(CC(=O)c1ccccc1)CC(=O)c1ccccc1	none
Cc1cccc(N2CSC3=C(C#N)C(c4ccc(C)o4)CC(=O)N3C2)c1 (stereo unspecified)	Diaphorase inh 64
Cc1cc(/C=C2/NC(=O)N(Cc3ccccc3F)C2=O)c(C)n1C	none
CCC(=O)NC(c1cccs1)c1ccc2cccnc2c1O (stereo unspecified)	Diaphorase inh 58
C=CCn1c(SCC(=O)N2N=C(c3ccco3)CC2c2ccco2)nnc1-c1ccncc1 (stereo unspecified)	Diaphorase inh 74
CCOc1cc(CNc2ccc3c(c2)CCC3)ccc1O	none
CCOC(=O)C1=NN(N=O)C2(CC(=O)N(c3cc(C)cc(C)c3)C2=O)C1 (stereo unspecified)	PMI act satM6P 2.2
COc1ccc(C(=O)NC(=S)NNC(=O)c2cnccn2)cc1	Diaphorase inh 65
Cc1ncc(CO)c(/C=N/NC(=O)c2cc(O)c(O)c(O)c2)c1O	Diaphorase inh 60
Fc1ccc(N/N=C(/c2ccccc2)c2ccccn2)cc1	PMI act satM6P 2
Clc1ccc(C[n+]2csc3ccccc32)cc1	PMI act satM6P 2.2
C/C(=N\NC(=O)c1cccc(N/N=C(\C)c2ccncc2)c1)c1ccncc1	PMI act satM6P 2.5
Cc1sc2nc(-c3ccccn3)[nH]c(=O)c2c1-c1ccccc1	none
CN(C)C(=O)COc1ncnc2scc(-c3ccc(F)cc3)c12	none
O=[N+]([O-])c1cccc(Nc2nc(Cl)nc(Cl)n2)c1	none
N#CC1=C(c2ccc(-c3ccccc3)cc2)COC1=O	PMI act satM6P 2.4
CCOc1cc([N+](=O)[O-])cc(/C=C2/NC(=O)N(Cc3ccccc3F)C2=O)c1O	Diaphorase inh 56
Nc1nn2c(-c3ccccc3)cc(=O)[nH]c2c1N=Nc1ccc(Br)cc1	none
Cn1cc(/C=C2\SC(=O)NC2=S)c2ccccc21	Diaphorase inh 54
Cc1ccc(N)c2c1OCCC2=O	Diaphorase inh 57
O=C(CSc1ccc(-c2ccco2)nn1)c1cccc([N+](=O)[O-])c1	Diaphorase inh 63
NS(=O)(=O)c1ccc(CNC(=O)c2csc3c2CCCC3)cc1	Diaphorase inh 85
CCOC(=O)c1ccc(NC(=O)c2c(NC(=O)CCC(=O)O)sc3c2CCCCC3)cc1	none
COc1cc2nc(=S)n3[nH]c(CCn4nc(C)cc4C)nc3c2cc1OC	Diaphorase inh 92
COc1ccccc1N1CCN(/N=C/c2ccc(O)c(O)c2)CC1	Diaphorase inh 70
Oc1ccc(/C=N/N(Cc2ccccc2)c2ccccc2)c(O)c1O	Diaphorase inh 87
COc1ccc(CCN(Cc2cccs2)S(=O)(=O)c2ccc(C(=O)O)cc2)cc1OC	none
CC(C)C(=O)NC(c1ccco1)c1ccc2cccnc2c1O (stereo unspecified)	Diaphorase inh 55
Cn1cnc(S(=O)(=O)Nc2ccc(OC(F)(F)F)cc2)c1	none
COc1cc(/C=N/NC(=O)C(Cc2c[nH]c3ccccc23)NC(=O)OCC(C)C)cc([N+](=O)[O-])c1O (stereo unspecified)	none
CC(C)CC(O)C1CCN(C(=O)CCc2nnc(-c3ccccc3)o2)CC1 (stereo unspecified)	none
Cc1cccc(C(=O)NC(=S)Nc2ccccc2C(F)(F)F)c1	none
CS(=O)(=O)Nc1cccc2[nH]ncc12	none
Cc1ccccc1N=Cc1cccc(O)c1O	G6PDH CS 52, Diaphorase inh 83
O=C1CN(c2nc(-c3cccs3)nc3sc4c(c23)CCCC4)CCN1	PMI act satM6P 2.2
